“Also recorded” adds a separate entry of the source.
Key:
Format in all cases: in vivo, human
[1] = Durvalumab immunogenicity; settings: durvalumab 1500 mg Q4W in combination with galunisertib
[2] = Steady-state galunisertib plasma pharmacokinetics; settings: for AUC / Cmax: human, plasma, oral, geometric mean (CV %), steady state; for AUC: AUC(0-tau)
[3] = tested on: patients with recurrent or refractory metastatic pancreatic cancer; assay: Dose finding, modified 3+3; settings: co-administered with durvalumab 1500 mg Q4W; days 1–14 of a 28-day cycle
Method in brief: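 Oral galunisertib was given on days 1–14 in escalating cohorts of 50 mg once daily, then 50, 80 or 150 mg twice daily, with durvalumab infused IV over 60 min. Cohorts of three expanded to six after one DLT in cycle 1 (28 days). DLT criteria: grade 4 haematological AE, febrile neutropenia, grade 3–4 irAE or non-haematological AE, <75% planned dose, or >2-week delay. MTD: DLT in <2 of six; otherwise RP2D = maximum study dose.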

Row | Molecule | Anti-drug antibodies against durvalumab [1] | Time to maximum plasma concentration (mean concentration versus time profiles) ([2]; galunisertib 50, 80, and 150 mg two times per day) | AUC ([2]; tau=12 hours, galunisertib 50 mg two times per day + durvalumab 1500 mg Q4W) | AUC ([2]; tau=12 hours, galunisertib 80 mg two times per day + durvalumab 1500 mg Q4W) | AUC ([2]; tau=12 hours, galunisertib 150 mg two times per day + durvalumab 1500 mg Q4W) | AUC ([2]; tau=24 hours, galunisertib 50 mg one time per day + durvalumab 1500 mg Q4W) | Cmax ([2]; galunisertib 50 mg one time per day + durvalumab 1500 mg Q4W) | Cmax ([2]; galunisertib 80 mg two times per day + durvalumab 1500 mg Q4W) | Cmax ([2]; galunisertib 150 mg two times per day + durvalumab 1500 mg Q4W) | Recommended phase II dose (RP2D) of galunisertib [3]
1 | durvalumab | No anti-drug antibodies against durvalumab were detected; also recorded: immunogenicity was not observed |  |  |  |  |  |  |  |  | 
2 | Cc1cccc(-c2nn3c(c2-c2ccnc4ccc(C(N)=O)cc24)CCC3)n1 [Galunisertib, galunisertib] |  | ≤ 4 h | 813 ng·h/mL | 3150 ng·h/mL | 6120 ng·h/mL | 1630 ng·h/mL | 424 ng/mL | 612 ng/mL | 1070 ng/mL | 150 mg two times per day

From article PMC7944986 (Journal for Immunotherapy of Cancer, 2021)
